Assay outcomes from PubChem BioAssay.
PostGolgi yeast = growth inhibition of a yeast mutant, post-Golgi transport screen; post-Golgi transport phenotypic cell assay; inhibition, % at 10 µM; 0.9% of 98,000 active;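 note: yeast cells grown in 1536-well plates; yeast grown about 18 h at 30C before absorbance read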
Yeast growth inh = yeast BB579 growth reduction in restrictive medium. S. cerevisiae BB579 growth, OD615, 48 h. inhibition, % at 10 µM. 0.51% of 140,000 active;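 active = inhibition above a set limit, 3 SD over the mean compound inhibition, cut at about 44% in these data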
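Assay system: S. cerevisiae DeaD strain BB579 yeast. Medium: CSMM-D restrictive synthetic medium containing dextrose (glucose). Times: 4 h cell preincubation, 48 h compound exposure, 30 °C humidified. Signal: OD615 turbidity measurement. Benchmarks: positive control amphotericin B 10 µg/mL.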
Yeast lifespan up = extends the lifespan of yeast; S. cerevisiae growth with nicotinamide, OD615; deaD strain in restrictive glucose medium; inhibition of the nicotinamide effect, % at 10 µM; 0.68% of 130,000 active; AID 775;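 active = inhibition above a set limit, placed 3 SD over the median of all compounds, cut at about 26% in these data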
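assay system = DeaD-strain S. cerevisiae | buffer or medium = restrictive glucose medium | reagent = 1.5 mM nicotinamide | compound = 10 µM single point, 0.25% DMSO | incubation = 48 h compound exposure at 30 °C, humidified | signal = OD615 measurement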
PostGolgi ctrl = yeast control strain growth, post-Golgi counter-screen; 5% of 98,000 active; efflux-deficient yeast background strain, growth absorbance A615, 16 h; inhibition, % at 10 µM; AID 738
A number is an active result; – = inactive; · = no result given. The sample as a whole holds a higher share of hits than the screen did. Cut-off read from the data, not from the text of the source, unless noted: active = inhibition above about 30%; inactive = the rest.

SMILES	PostGolgi yeast	Yeast growth inh	Yeast lifespan up	PostGolgi ctrl
Cc1nn(C(=O)c2cccnc2)c(C)c1Sc1ccc(Br)cc1	–	–	–	32.5
COc1ccccc1C(c1nnnn1C(C)(C)C)N1CCN(Cc2ccncc2)CC1 (configuration not stated)	–	–	–	–
CCn1c(=O)c(C(=O)NCc2cccnc2)c(O)c2ccccc21	–	–	–	–
COc1ccc(OC)c(-n2c(SCC(=O)Nc3cc(C)on3)nnc2-c2c[nH]c3ccccc23)c1	–	–	–	–
COc1ccc(NC(=O)C2CC(=O)OC23CCOC(C)(C)C3)cc1 (configuration not stated)	–	–	–	–
O=S(=O)(c1ccc(Br)cc1)N1CCCC1c1nc2ccccc2s1 (configuration not stated)	–	–	–	40
CCC(=O)Nc1nonc1-c1nc2ccccc2n1CCC(C)C	–	–	–	35.7
Cc1ccc(C)c(N2C(=O)CN=C2Nc2ccccc2Cl)c1	–	–	–	–
COc1cccc(-c2nnc3sc(C4CCCCC4)nn23)c1	–	–	–	33
COc1ccc(C(=O)C(CN2CCOCC2)c2ccccc2)cc1 (configuration not stated)	–	–	61	–
CCOC(=O)C1CCN(Cc2ccc(F)cc2)CC1	·	–	·	·
CCN(C(=O)c1coc(=O)c2ccccc12)c1cc(OC)ccc1OC	–	–	–	38
CCN(CC)c1nc(N)nc(N(c2ccccc2)c2ccccc2)n1	–	–	–	53
Cc1nc2sc3c(c2c(=O)o1)CC(C)(C)OC3	–	–	32	–
CCOc1ccc(-n2ccnc2SCC(=O)NCc2ccc3c(c2)OCO3)cc1	–	–	–	–
Cc1ccc(S(=O)(=O)N(CC(=O)N2CCC(C)CC2)Cc2ccccc2F)cc1	–	–	–	37
COc1ccccc1N1CCN(C(=O)c2cc(-c3ccc(Cl)cc3)on2)CC1	–	–	–	40
COc1cc(NC(=O)C/C(C)=N/NC(=O)c2cccc(O)c2)c(OC)cc1Cl	·	–	–	·
Cc1cc(N2CCN(C(=O)c3ccco3)CC2)n2ncnc2n1	·	–	·	·
CCOc1ccc(CNC(=O)C(CC)n2nc(C)n3c(cc4occc43)c2=O)cc1OC (configuration not stated)	–	–	–	–
CCN(CC)c1ccc(/C=C2/C(=O)ON=C2C)cc1	·	–	40	·
Cc1ccnc2c(N3C(=O)C4C5c6ccccc6C(c6ccccc65)C4C3=O)cccc12 (configuration not stated)	69	–	–	74
O=C(NC1CC1)c1cc(-c2ccccn2)nc2ccccc12	–	–	–	34.1
Cc1ccc(C2=Nc3ccccc3NC(C)(c3ccc(C)o3)C2)o1 (configuration not stated)	–	–	–	55
CCOC(=O)c1cnc2sc3c(n2c1=O)CCCC3	–	–	–	–
SMILES	PostGolgi yeast	Yeast growth inh	Yeast lifespan up	PostGolgi ctrl
CN(C)S(=O)(=O)c1ccc(C(=O)N2CCCC2c2nc3ccccc3s2)cc1 (configuration not stated)	–	–	–	–
Cc1ccc(-c2nc(C#N)c(NCCc3ccccn3)o2)cc1	–	–	–	33
CCCCCOC(=O)CSc1nnc(-c2ccccc2)c(=O)[nH]1	–	–	–	–
Cc1ccc(C)c(/C=C/C(=O)c2ccccc(=O)c2O)c1	·	99	–	·
C=C(C)C1CC=C(CN2CC(C)OC(C)C2)CC1 (configuration not stated)	95	–	–	–
O=C(Nc1nnc(C2CC2)s1)c1cccc(S(=O)(=O)N2CC(c3ccccc3)CC2=O)c1 (configuration not stated)	–	–	–	–
O=S(=O)(N/N=C1\CC(c2ccccc2)Oc2ccccc21)c1ccccc1 (configuration not stated)	–	–	–	–
Cc1cc(NCCN2CCOCC2)n2nc(C)c(-c3ccc(Cl)cc3)c2n1	47	–	–	34
CCOC(=O)c1ccc(CC2S/C(=C(\C#N)C(C)=O)NC2=O)cc1 (configuration not stated)	–	–	–	–
Cc1ccc2nc(-c3ccc(NC(=O)CN4C(=O)NC(C)(c5ccc(OC(F)F)cc5)C4=O)cc3)sc2c1 (configuration not stated)	·	–	–	·
CC(C)(C)c1cc(CCC(=O)NNC(=S)NC(=O)c2ccccc2)cc(C(C)(C)C)c1O	·	–	–	·
CCC(C)Nc1nc(-c2cccc(OC)c2O)nc2ccccc12 (configuration not stated)	–	–	–	72.5
C[n+]1cc[nH]c1SCC(=O)c1ccccc1	–	–	–	–
CCn1ncc(C2=NOC(C(=O)Nc3c(C)n(C)n(-c4ccccc4)c3=O)C2)c1C (configuration not stated)	–	48	–	–
CCCCN(C)CCC(=O)Nc1ccc(C)cc1	·	–	–	·
Cc1c(NS(=O)(=O)c2ccc3[nH]c(=O)[nH]c3c2)c(=O)n(-c2ccccc2)n1C	–	–	–	–
